Assay results published in ChEMBL document CHEMBL4219232, “Discovery of novel serine palmitoyltransferase inhibitors as cancer therapeutic agents” (Bioorg Med Chem, 2018).
Values after ≈ are worked out from the molar mass of the structure shown. Values belong to the compound of their own block, whether it stands above or below them.

Assays:
[1] = Clearance in mouse liver microsomes in presence of NADPH; format: ADME, microsome; settings: read-out: CLH
Method in brief: (§1)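 Metabolic clearance was measured in human or mouse liver microsomes with NADPH, n = 2, in μL/min/mg.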

HCC4006 = experiment: Growth inhibition of human HCC4006 cells assessed as inflection point after 5 days by cell-titer-glo luminescent cell viability assay; format: functional
Method in brief: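 HCC4006 cells were grown in RPMI with 10% FBS and penicillin/streptomycin, seeded at 250 cells/well and cultured overnight. Cells were then exposed to compound for 5 days, and the medium was replaced with CellTiter-Glo reagent for a luminescence read. The IP is the concentration at the inflection point of the dose-response curve, n = 2.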

[2] = Clearance in human liver microsomes in presence of NADPH; format: ADME, microsome; settings: read-out: CLH; method in brief: as §1
[3] = Growth inhibition of human PL21 cells after 5 days by cell-titer-glo luminescent cell viability assay; format: functional; settings: for IC50: Homo sapiens, PL-21, 120 h
Mus musculus [4] = experiment: In vivo inhibition of SPT in tumors of human HCC1806 cells xenografted in mouse assessed as reduction in 3-KDS levels at 10 mg/kg, po measured after 8 hrs post dose by LC/MS analysis relative to control; format: functional
Method in brief: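 HCC1806 breast cancer xenograft mice were dosed orally at 10 mg/kg. Tumor 3-KDS was quantified by LC/MS 8 h after dosing and compared with vehicle. Data are mean ± SD, n = 5, analysed by Dunnett's test.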

[5] = Oral bioavailability in non-fasted mouse at 1 mg/kg administered as cassette dosing by LC/MS/MS analysis; format: ADME, organism-based; settings: in vivo
Method in brief: (§2)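 Non-fasted mice received compounds as cassettes, intravenously at 0.1 mg/kg (10 compounds per cassette) or orally at 1 mg/kg (5 compounds per cassette). Blood was collected and centrifuged to plasma. Plasma was deproteinized with acetonitrile and centrifuged before analysis. Parameters are means of n = 3.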

Mus musculus [6] = experiment: Toxicity in mouse xenografted with human PL21 cells assessed as body weight loss at 10 to 30 mg/kg, po administered every other day for 2 weeks; format: organism-based; settings: in vivo, 336 h
Method in brief: (§3)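 PL-21 xenograft mice, n = 6 per group. Compound was suspended in 0.5% aqueous methylcellulose and given orally every other day for two weeks at 10 or 30 mg/kg. Tumor volume and body weight were followed. T/C is the median tumor weight of the treated group divided by that of the control group.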

[7] = Volume of distribution at steady state in non-fasted mouse at 0.1 mg/kg, iv administered as cassette dosing by LC/MS/MS analysis; format: ADME, organism-based; settings: in vivo, read-out: Vdss; method in brief: as §2
[8] = Tmax in non-fasted mouse at 1 mg/kg, po administered as cassette dosing by LC/MS/MS analysis; format: ADME, organism-based; settings: in vivo; method in brief: as §2
[9] = Total clearance in non-fasted mouse at 0.1 mg/kg, iv administered as cassette dosing by LC/MS/MS analysis; format: ADME, organism-based; settings: in vivo; method in brief: as §2
[10] = Antitumor activity against human PL21 cells xenografted in mouse at 10 mg/kg, po administered every other day for 2 weeks relative to control; format: functional; method in brief: as §3
[11] = AUC in non-fasted mouse at 1 mg/kg, po administered as cassette dosing by LC/MS/MS analysis; format: ADME, organism-based; settings: in vivo; method in brief: as §2
[12] = Antitumor activity against human PL21 cells xenografted in mouse at 30 mg/kg, po administered every other day for 2 weeks relative to control; format: functional; method in brief: as §3
[13] = Thermodynamic solubility in Japanese pharmacopoeia disintegration test solution 2 at 6.8; format: physicochemical; settings: Japanese pharmacopoeia disintegration test solution 2, pH 6.8; read-out: Therm_solubility
Method in brief: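 Thermodynamic solubility was measured in Japanese Pharmacopoeia disintegration test solution 2 at pH 6.8.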

[14] = MRT in non-fasted mouse at 1 mg/kg, po administered as cassette dosing by LC/MS/MS analysis; format: ADME, organism-based; settings: in vivo; method in brief: as §2
[15] = Cmax in non-fasted mouse at 1 mg/kg, po administered as cassette dosing by LC/MS/MS analysis; format: ADME, organism-based; parameters: dose 1 mg/kg, route oral; settings: in vivo; method in brief: as §2
[16] = Permeability of the compound from apical to basolateral side at pH 7.8 by PAMPA
[17] = Inhibition of SPT in human HCC4006 cells assessed as reduction in ceramide content after 24 hrs in presence of C16-ceramide-d31/C14-phosphatidylcholine-d72 by LC/MS analysis; settings: HCC4006, 24 h
[18] = target: T1, Serine palmitoyltransferase 2 (Homo sapiens, UniProt O15270); experiment: Inhibition of human SPT2 transfected in Freestyle293 cells using L-serine and palmitoyl-CoA as substrate preincubated for 60 mins followed by substrate addition measured after 15 mins by mass spectrometric analysis; format: cell-based
T1 sequence (O15270 whole entry): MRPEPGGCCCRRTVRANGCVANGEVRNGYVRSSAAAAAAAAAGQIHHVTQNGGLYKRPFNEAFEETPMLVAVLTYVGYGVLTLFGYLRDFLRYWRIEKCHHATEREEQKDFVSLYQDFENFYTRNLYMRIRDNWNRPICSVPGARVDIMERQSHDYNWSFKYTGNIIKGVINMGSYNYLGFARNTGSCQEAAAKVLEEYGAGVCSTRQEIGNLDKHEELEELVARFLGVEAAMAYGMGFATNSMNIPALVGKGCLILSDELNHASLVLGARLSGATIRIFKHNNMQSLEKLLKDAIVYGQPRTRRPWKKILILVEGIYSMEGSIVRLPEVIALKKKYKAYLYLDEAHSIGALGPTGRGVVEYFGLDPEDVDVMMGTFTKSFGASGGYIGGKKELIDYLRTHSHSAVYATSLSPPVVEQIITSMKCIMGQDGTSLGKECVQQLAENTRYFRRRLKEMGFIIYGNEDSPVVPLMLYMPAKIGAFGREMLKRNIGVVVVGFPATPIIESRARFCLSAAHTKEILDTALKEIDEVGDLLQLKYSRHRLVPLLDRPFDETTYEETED

microsomal CLint [1]: 216 µL/min/mg
microsomal CLint [2]: 132 µL/min/mg
Compound: COc1ccc(C(=O)N2CCC(NC(=O)c3ccccc3Cl)c3ccc(Cl)cc32)cc1OC (stereo not given)
IP (HCC4006): 500 nM

microsomal CLint [1]: 5 µL/min/mg
bioavailability [5]: 53%
Vd [7]: 1.13 L/kg
Tmax [8]: 0.5 h
clearance [9]: 15.9 mL/min/kg
AUC [11]: 572 ng·h/mL
solubility thermodynamic [13]: 24 µg/mL (≈ 45 µM)
MRT [14]: 1.4 h
microsomal CLint [2]: 6 µL/min/mg
Cmax [15]: 309 ng/mL
Papp [16]: 16.7 ×10⁻⁶ cm/s
IC50 [17]: 2.4 nM
Compound: COc1cc(C(=O)N2CC[C@H](NC(=O)c3ccccc3OC(F)(F)F)c3c2cnn3C(C)C)cnc1OC
Imax [3]: >90%
IC50 [3]: 4.1 nM
inhibition in vivo at 10 mg/kg (Mus musculus [4]): 40%
Activity (Mus musculus [6]): Non-Toxic
IP (HCC4006): 3.9 nM
T/C [10]: 52%
T/C [12]: 38%

Compound: COc1ccc(C(=O)N2CCC(Nc3ccc(Cl)cc3)c3ccc(Cl)cc32)cc1OC (stereo not given)
IP (HCC4006): 12000 nM

Compound: COc1ccc(C(=O)N2CC[C@H](NC(=O)c3ccccc3Cl)[C@@H](c3ccccc3)C2)cc1OC
IP (HCC4006): >30000 nM

microsomal CLint [1]: 245 µL/min/mg
bioavailability [5]: < 1%
microsomal CLint [2]: 21 µL/min/mg
Compound: COc1ccc(C(=O)N2CC[C@@H](NC(=O)c3ccccc3Cl)[C@@H](c3ccccc3)C2)cc1OC
IP (HCC4006): 14 nM

microsomal CLint [1]: 60 µL/min/mg
bioavailability [5]: 56%
Vd [7]: 0.75 L/kg
Tmax [8]: 1.2 h
clearance [9]: 8.45 mL/min/kg
AUC [11]: 1110 ng·h/mL
solubility thermodynamic [13]: 8 µg/mL (≈ 14.7 µM)
MRT [14]: 2.7 h
microsomal CLint [2]: < 1 µL/min/mg
Cmax [15]: 282 ng/mL
Papp [16]: 20.3 ×10⁻⁶ cm/s
IC50 [17]: 2.3 nM
Compound: Cn1nc(C(F)(F)F)cc1C(=O)N[C@@H]1CCN(C(=O)c2cc(Cl)c3nccnc3c2)C[C@@H]1c1ccccc1
Imax [3]: >90%
IC50 [3]: 11 nM
inhibition in vivo at 10 mg/kg (Mus musculus [4]): 40%
IP (HCC4006): 11 nM

Compound: COc1ccc(C(=O)N2CC[C@H](NC(=O)c3ccccc3Cl)[C@H](c3ccccc3)C2)cc1OC
IP (HCC4006): 3800 nM

Compound: COc1ccc(C(=O)N2CC[C@@H](NC(=O)c3ccccc3Cl)[C@H](c3ccccc3)C2)cc1OC
IP (HCC4006): 570 nM

Compound: COc1cc(C(=O)N2CC[C@@H](NC(=O)c3ccccc3OC(F)(F)F)c3c2cnn3C(C)C)cnc1OC
IP (HCC4006): >30000 nM

Compound: COc1ccc(C(=O)N2CCC(NC(=O)c3ccccc3Cl)C(c3ccccc3)C2)cc1OC (mixture of isomers)
IP (HCC4006): 41 nM

bioavailability [5]: 25%
microsomal CLint [2]: 15 µL/min/mg
Compound: COc1cc(C(=O)N2CCC(NC(=O)c3ccccc3OC(F)(F)F)c3c2cnn3C(C)C)cnc1OC (racemic)
IP (HCC4006): 23 nM

microsomal CLint [1]: 6 µL/min/mg
bioavailability [5]: 28%
microsomal CLint [2]: 6 µL/min/mg
Compound: COc1ccc(C(=O)N2CCC(NC(=O)c3ccccc3Cl)c3c2cnn3C)cc1OC (racemic)
IP (HCC4006): 250 nM

Compound: CCCCCCC(=O)CCCCCC/C=C/C[C@@H](O)[C@H](O)[C@@](N)(CO)C(=O)O [MYRIOCIN]
Imax [3]: >90%
IC50 [3]: 7.8 nM
IP (HCC4006): 2.1 nM
IC50 [18]: 0.13 nM
IC50 [17]: 1.5 nM
